# Results from ChEMBL document CHEMBL4715736, “Identification of anticancer agents based on the thieno[2,3-b]pyridine and 1H-pyrazole molecular scaffolds” (2016).
# Tested on: OVCAR-8
# Test: Growth inhibition of human OVCAR-8 cells assessed as cell growth at 0.01 uM incubated for 48 hrs by sulforhodamine B assay relative to control
# Format: functional
# Conditions: read-out: Activity
row,Compound,growth at 0.01 µM [%]
1,CCc1cccc(C)c1NC(=O)c1sc2nc3c(cc2c1N)C(=O)CCC3,99

# Tested on: 786-0
# Test: Growth inhibition of human 786-0 cells incubated for 48 hrs by sulforhodamine B assay
# Format: functional
# Conditions: not given
# Outline: (§1)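 NCI Developmental Therapeutics Program NCI60 panel. Compounds that were active in the 10 µM one-dose screen went on to dose–response testing. Growth at each concentration is expressed relative to untreated control (100%). GI50 (concentration giving 50% of maximal inhibition of proliferation) and TGI (concentration giving total growth inhibition) were derived from the curves.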
Compound,GI50 [nM],TGI [nM]
CCc1cccc(C)c1NC(=O)c1sc2nc3c(cc2c1N)C(=O)CCC3,542,> 100000

# Same assay, conditions: read-out: LC50 (the source's name)
row,Compound,CC50 [nM]
1,CCc1cccc(C)c1NC(=O)c1sc2nc3c(cc2c1N)C(=O)CCC3,> 100000

# Tested on: NCI-H226
# Test: Growth inhibition of human NCI-H226 cells assessed as cell growth at 100 uM incubated for 48 hrs by sulforhodamine B assay relative to control
# Format: functional
# Conditions: read-out: Activity
row,Compound,growth at 100 µM [%]
1,CCc1cccc(C)c1NC(=O)c1sc2nc3c(cc2c1N)C(=O)CCC3,8

# Tested on: SW-620
# Test: Growth inhibition of human SW-620 cells assessed as cell growth at 1 uM incubated for 48 hrs by sulforhodamine B assay relative to control
# Format: functional
# Conditions: read-out: Activity
row,Compound,growth at 1 µM [%]
1,CCc1cccc(C)c1NC(=O)c1sc2nc3c(cc2c1N)C(=O)CCC3,17

# Tested on: SN12C
# Test: Growth inhibition of human SN12C cells assessed as cell growth at 0.01 uM incubated for 48 hrs by sulforhodamine B assay relative to control
# Format: functional
# Conditions: read-out: Activity
row,Compound,growth at 0.01 µM [%]
1,CCc1cccc(C)c1NC(=O)c1sc2nc3c(cc2c1N)C(=O)CCC3,97

# Tested on: HCC 2998
# Test: Growth inhibition of human HCC 2998 cells assessed as cell growth at 0.01 uM incubated for 48 hrs by sulforhodamine B assay relative to control
# Format: functional
# Conditions: read-out: Activity
# Outline: as §1
row,Compound,growth at 0.01 µM [%]
1,CCc1cccc(C)c1NC(=O)c1sc2nc3c(cc2c1N)C(=O)CCC3,99

# Tested on: T47D
# Test: Growth inhibition of human T47D cells assessed as cell growth at 100 uM incubated for 48 hrs by sulforhodamine B assay relative to control
# Format: functional
# Conditions: read-out: Activity
row,Compound,growth at 100 µM [%]
1,CCc1cccc(C)c1NC(=O)c1sc2nc3c(cc2c1N)C(=O)CCC3,-10

# Tested on: CCRF-CEM
# Test: Growth inhibition of human CCRF-CEM cells assessed as cell growth at 1 uM incubated for 48 hrs by sulforhodamine B assay relative to control
# Format: functional
# Conditions: read-out: Activity
# Outline: as §1
row,Compound,growth at 1 µM [%]
1,CCc1cccc(C)c1NC(=O)c1sc2nc3c(cc2c1N)C(=O)CCC3,16

# Tested on: SF-539
# Test: Growth inhibition of human SF-539 cells assessed as cell growth at 0.01 uM incubated for 48 hrs by sulforhodamine B assay relative to control
# Format: functional
# Conditions: read-out: Activity
row,Compound,growth at 0.01 µM [%]
1,CCc1cccc(C)c1NC(=O)c1sc2nc3c(cc2c1N)C(=O)CCC3,89

# Tested on: DU-145
# Test: Growth inhibition of human DU-145 cells assessed as cell growth at 100 uM incubated for 48 hrs by sulforhodamine B assay relative to control
# Format: functional
# Conditions: read-out: Activity
# Outline: as §1
row,Compound,growth at 100 µM [%]
1,CCc1cccc(C)c1NC(=O)c1sc2nc3c(cc2c1N)C(=O)CCC3,9

# Tested on: OVCAR-3
# Test: Growth inhibition of human OVCAR-3 cells incubated for 48 hrs by sulforhodamine B assay
# Format: functional
# Conditions: not given
# Outline: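 NCI DTP 60-line human tumour panel. Dose-response curves were run only for ligands active in the initial 10 µM screen. GI50 (concentration giving 50% of maximal inhibition of proliferation) and TGI (concentration giving total growth inhibition) were derived from these curves.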
Compound,GI50 [nM],TGI [nM]
CCc1cccc(C)c1NC(=O)c1sc2nc3c(cc2c1N)C(=O)CCC3,374,2300

# Same assay, conditions: read-out: LC50 (the source's name)
row,Compound,CC50 [nM]
1,CCc1cccc(C)c1NC(=O)c1sc2nc3c(cc2c1N)C(=O)CCC3,> 100000

# Tested on: PC-3
# Test: Growth inhibition of human PC-3 cells assessed as cell growth at 0.01 uM incubated for 48 hrs by sulforhodamine B assay relative to control
# Format: functional
# Conditions: read-out: Activity
row,Compound,growth at 0.01 µM [%]
1,CCc1cccc(C)c1NC(=O)c1sc2nc3c(cc2c1N)C(=O)CCC3,94

# Tested on: KM12
# Test: Growth inhibition of human KM12 cells assessed as cell growth at 0.1 uM incubated for 48 hrs by sulforhodamine B assay relative to control
# Format: functional
# Conditions: read-out: Activity
row,Compound,growth at 0.1 µM [%]
1,CCc1cccc(C)c1NC(=O)c1sc2nc3c(cc2c1N)C(=O)CCC3,92

# Tested on: SK-MEL-5
# Test: Growth inhibition of human SK-MEL-5 cells assessed as cell growth at 1 uM incubated for 48 hrs by sulforhodamine B assay relative to control
# Format: functional
# Conditions: read-out: Activity
row,Compound,growth at 1 µM [%]
1,CCc1cccc(C)c1NC(=O)c1sc2nc3c(cc2c1N)C(=O)CCC3,6

# Tested on: DU-145
# Test: Growth inhibition of human DU-145 cells assessed as cell growth at 1 uM incubated for 48 hrs by sulforhodamine B assay relative to control
# Format: functional
# Conditions: read-out: Activity
# Outline: as §1
row,Compound,growth at 1 µM [%]
1,CCc1cccc(C)c1NC(=O)c1sc2nc3c(cc2c1N)C(=O)CCC3,21

# Tested on: SW-620
# Test: Growth inhibition of human SW-620 cells assessed as cell growth at 100 uM incubated for 48 hrs by sulforhodamine B assay relative to control
# Format: functional
# Conditions: read-out: Activity
row,Compound,growth at 100 µM [%]
1,CCc1cccc(C)c1NC(=O)c1sc2nc3c(cc2c1N)C(=O)CCC3,14
